Measurements as given in ChEMBL document CHEMBL1944538, “Synthetic peptides derived from the sequence of a lasso peptide microcin J25 show antibacterial activity” (Bioorg Med Chem, 2012).
Converted amounts (≈) assume the structure as drawn. The source made the active and inactive calls. The rule behind the calls is not given here. Positions of bridges follow the written chain, without caps; N, C: chain ends. Residues, ends and D or L forms follow the SMILES beside them.

Legend:
[1] = Cytotoxicity against human MCF7 cells assessed as cell viability at 0.3 to 100 uM after 24 hrs by MTT assay; type: cell-based; conditions: read-out: Activity
Outline: (§1)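 MTT assay. MDA-MB-435 cells were kept in RPMI 1640 and MCF7 cells in DMEM, both with 10% FBS, penicillin and streptomycin, at 37 °C and 5% CO2. Cells were seeded at 1×10^4/well and grown 24 h. Samples came from 1 mM stocks in 10% DMSO/water, twofold diluted to 0.3125–100 µM, and applied for 24 h. MTT (5 mg/mL) was added for 3.5 h, then DMSO solubilization and A570. Viability is relative to untreated cells; triplicate, mean.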

[2] = test system: Salmonella typhimurium; assay: Antibacterial activity against Salmonella Typhimurium AFLB 25 up to 250 uM after 24 hrs by liquid growth inhibition assay; type: functional, organism-based; conditions: Salmonella enterica subsp. enterica serovar Typhimurium
Outline: (§2)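 Liquid broth microdilution in LB. Peptide stocks were made in 20% methanol/water (1 or 2.5 mM), then serially doubled in water to final 0.01–100 or 0.5–250 µM. Inoculum was diluted to OD620 0.02–0.05. Plates ran 24 h at 37 °C and were read at OD620. MIC was the lowest concentration giving 100% growth inhibition (0.05 AU). Triplicate wells, three repeat experiments.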

[3] = test system: Salmonella paratyphi; assay: Antibacterial activity against Salmonella paratyphi up to 250 uM after 24 hrs by liquid growth inhibition assay; type: functional, organism-based; conditions: Salmonella enterica subsp. enterica serovar Paratyphi A
[4] = test system: Salmonella enterica subsp. enterica serovar Heidelberg; assay: Antibacterial activity against Salmonella heidelberg ATCC 8326 up to 250 uM after 24 hrs by liquid growth inhibition assay; type: functional; outline: as §2
[5] = test system: Staphylococcus aureus; assay: Antibacterial activity against Staphylococcus aureus ATCC 6538; type: functional, organism-based
[6] = test system: Enterococcus faecalis; assay: Antibacterial activity against Enterococcus faecalis ATCC 19433; type: functional, organism-based
[7] = test system: Salmonella typhimurium; assay: Antibacterial activity against Salmonella Typhimurium ATCC 13311 up to 250 uM after 24 hrs by liquid growth inhibition assay; type: functional, organism-based; conditions: Salmonella enterica subsp. enterica serovar Typhimurium; outline: as §2
[8] = test system: Salmonella enterica subsp. enterica serovar Montevideo; assay: Antibacterial activity against Salmonella montevideo 20 up to 250 uM after 24 hrs by liquid growth inhibition assay; type: functional; outline: as §2
[9] = test system: Salmonella enterica subsp. enterica serovar Newport; assay: Antibacterial activity against Salmonella newport clinical isolate up to 250 uM after 24 hrs by liquid growth inhibition assay; type: functional; outline: as §2
[10] = test system: Salmonella enterica subsp. enterica serovar Choleraesuis; assay: Antibacterial activity against Salmonella choleraesuis ATCC 10708 up to 250 uM after 24 hrs by liquid growth inhibition assay; type: functional
[11] = Cytotoxicity against human MDA-MB-435 cells assessed as cell viability at 0.3 to 100 uM after 24 hrs by MTT assay; type: cell-based; conditions: read-out: Activity; outline: as §1
[12] = test system: Salmonella enteritidis; assay: Antibacterial activity against Salmonella enteritidis AFLB 41 up to 250 uM after 24 hrs by liquid growth inhibition assay; type: functional, organism-based; conditions: Salmonella enterica subsp. enterica serovar Enteritidis; outline: as §2
[13] = test system: Escherichia coli; assay: Antibacterial activity against Escherichia coli MC4100 up to 250 uM after 24 hrs by liquid growth inhibition assay; type: functional, organism-based; outline: as §2
[14] = test system: Salmonella enteritidis; assay: Antibacterial activity against Salmonella enteritidis PT8 up to 250 uM after 24 hrs by liquid growth inhibition assay; type: functional, organism-based; conditions: Salmonella enterica subsp. enterica serovar Enteritidis; outline: as §2
[15] = test system: Salmonella enteritidis; assay: Antibacterial activity against Salmonella enteritidis AFLB 81 up to 250 uM after 24 hrs by liquid growth inhibition assay; type: functional, organism-based; conditions: Salmonella enterica subsp. enterica serovar Enteritidis; outline: as §2
[16] = test system: Escherichia coli; assay: Antibacterial activity against Escherichia coli DH5alpha up to 250 uM after 24 hrs by liquid growth inhibition assay; type: functional, organism-based; conditions: DH5[alpha]; outline: as §2
[17] = test system: Salmonella enteritidis; assay: Antibacterial activity against Salmonella enteritidis AFLB 11 up to 250 uM after 24 hrs by liquid growth inhibition assay; type: functional, organism-based; conditions: Salmonella enterica subsp. enterica serovar Enteritidis; outline: as §2
[18] = test system: Salmonella enteritidis; assay: Antibacterial activity against Salmonella enteritidis ATCC 13076 up to 250 uM after 24 hrs by liquid growth inhibition assay; type: functional, organism-based; conditions: Salmonella enterica subsp. enterica serovar Enteritidis; outline: as §2
[19] = Stability of the compound at 150 uM after 30 mins by RP-HPLC analysis in the presence of pepsin; type: ADME; conditions: 0.5 h
Outline: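 Peptide (150 µM) was incubated at 37 °C with pepsin (4% w/w) in 0.1 N HCl. Aliquots taken at 0 and 30 min were quenched into 0.1 N NaOH/70% methanol and centrifuged. Supernatant was analysed by C18 RP-HPLC (15–50% isopropanol/water, 0.05% TFA, 35 min, UV 220 nm). Fragments were identified by MALDI-TOF.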

[20] = test system: Salmonella enterica subsp. enterica serovar Newport; assay: Inhibition of oxygen consumption in Salmonella newport clinical isolate at 30 uM after 35 mins by Gilson Clarke oxygraph analysis; type: functional
Outline: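 Cells were held 35 min at 37 °C with peptide at the stated concentration. Respiration rate over the next 5 min was measured polarographically with a Clark electrode oxygraph at 37 °C. Results are percent of a peptide-free control; three independent experiments, mean ± SD.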

[21] = Stability of the compound at 200 uM after overnight incubation by spot on lawn method in the presence of chymotrypsin; type: ADME
[22] = Antibacterial activity against Salmonella newport clinical isolate after 24 hrs by liquid growth inhibition assay; type: functional, Salmonella enterica subsp. enterica serovar Newport; conditions: Salmonella enterica; outline: as §2
[23] = Thermostability in boiling water after 3 hrs; type: physicochemical; conditions: buffer
[24] = Bactericidal activity against Salmonella newport clinical isolate after 24 hrs; type: functional, Salmonella enterica subsp. enterica serovar Newport; conditions: Salmonella enterica
Outline: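 For MBC, 10 µL from each clear well of the 24 h, 37 °C LB broth-dilution plate was spread on LB agar and incubated 24 h at 37 °C. MBC was the lowest concentration giving no growth on agar.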

Row | SMILES | viability at 24 h, up to 100 µM [1] | Activity [2] | Activity [3] | Activity [4] | Activity [5] | Activity [6] | Activity [7] | Activity [8] | Activity [9] | Activity [10] | viability at 24 h, up to 100 µM [11] | Activity [12] | Activity [13] | Activity [14] | Activity [15] | Activity [16] | Activity [17] | Activity [18] | further results
1 | CC[C@H](C)[C@@H]1NC(=O)[C@@H]2CCCN2C(=O)CNC(=O)CNC(=O)[C@H](CCCNC(=N)N)NC(=O)CNC(=O)[C@H](C(C)C)NC(=O)[C@H](Cc2ccccc2)NC(=O)[C@H](Cc2ccc(O)cc2)NC(=O)[C@@H]2CSSC[C@H](NC(=O)[C@H](CCC(=O)O)NC1=O)C(=O)NCC(=O)N[C@@H](C)C(=O)NCC(=O)N[C@@H](Cc1cnc[nH]1)C(=O)N[C@@H](C(C)C)C(=O)N1CCC[C@H]1C(=O)N2 (cyclo(AGHVPCYFVGRGGPIECG); disulfide 6-17) | > 90% | inactive | inactive | inactive | inactive | inactive | inactive | inactive | inactive | inactive | > 90% | inactive | inactive | inactive | inactive | inactive | inactive | inactive | 
2 | CC[C@H](C)[C@H](NC(=O)[C@@H]1CCCN1C(=O)CNC(=O)CNC(=O)[C@H](CCCNC(=N)N)NC(=O)CNC(=O)[C@@H](NC(=O)[C@H](Cc1ccccc1)NC(=O)[C@H](Cc1ccc(O)cc1)NC(=O)[C@@H]1CSSC[C@H](N)C(=O)NCC(=O)N[C@@H](C)C(=O)N[C@@H](Cc2ccccc2)C(=O)N[C@@H](Cc2cnc[nH]2)C(=O)N[C@@H](C(C)C)C(=O)N2CCC[C@H]2C(=O)N1)C(C)C)C(=O)N[C@@H](CO)C(=O)N[C@@H](Cc1ccccc1)C(=O)O (H-CGAFHVPCYFVGRGGPISF-OH; disulfide 1-8) | > 90% | inactive | inactive | inactive | inactive | inactive | inactive | inactive | inactive | inactive | > 90% | inactive | inactive | inactive | inactive | inactive | inactive | inactive | 
3 | CC[C@H](C)[C@H](NC(=O)CNC(=O)[C@@H](NC(=O)[C@H](Cc1ccccc1)NC(=O)[C@H](Cc1ccc(O)cc1)NC(=O)[C@@H]1CSSC[C@H](N)C(=O)NCC(=O)N[C@@H](C)C(=O)NCC(=O)N[C@@H](CCCCN)C(=O)N[C@@H](C(C)C)C(=O)N2CCC[C@H]2C(=O)N1)C(C)C)C(=O)NCC(=O)N[C@H](C(=O)N1CCC[C@H]1C(=O)N[C@H](C(=O)N[C@@H](CO)C(=O)N[C@@H](Cc1ccccc1)C(=O)N[C@@H](CCC(=O)O)C(=O)NCC(=O)O)[C@@H](C)CC)[C@@H](C)O (H-CGAGKVPCYFVGIGTPISFEG-OH; disulfide 1-8) | 75% | inactive | inactive | inactive | inactive | inactive | inactive | inactive | inactive | inactive | 75% | inactive | inactive | inactive | inactive | inactive | inactive | inactive | 
4 | CC[C@H](C)[C@H](NC(=O)[C@@H]1CCCN1C(=O)[C@@H](NC(=O)CNC(=O)[C@H](CCCNC(=N)N)NC(=O)CNC(=O)[C@@H](NC(=O)[C@H](Cc1ccccc1)NC(=O)[C@H](Cc1ccc(O)cc1)NC(=O)[C@@H]1CSSC[C@H](N)C(=O)NCC(=O)N[C@@H](C)C(=O)NCC(=O)N[C@@H](Cc2ccccc2)C(=O)N[C@@H](Cc2cnc[nH]2)C(=O)N[C@@H](C(C)C)C(=O)N2CCC[C@H]2C(=O)N1)C(C)C)[C@@H](C)O)C(=O)N[C@@H](CO)C(=O)N[C@@H](Cc1ccccc1)C(=O)N[C@@H](Cc1ccc(O)cc1)C(=O)NCC(=O)O (H-CGAGFHVPCYFVGRGTPISFYG-OH; disulfide 1-9) | > 90% | inactive | inactive | inactive | inactive | inactive | inactive | inactive |  | inactive | > 90% | inactive | inactive | inactive | inactive | inactive | inactive | inactive | Stability [19]: Unstable; inhibition [20]: inactive; Stability [21]: Unstable; MIC [22]: 30 µM (≈ 70 µg/mL); Stability [23]: Unstable; MBC [24]: 62.5 µM (≈ 146 µg/mL)
5 | CC[C@H](C)[C@H](NC(=O)CNC(=O)[C@@H](NC(=O)[C@H](Cc1ccccc1)NC(=O)[C@H](Cc1ccc(O)cc1)NC(=O)[C@@H]1CSSC[C@H](N)C(=O)NCC(=O)N[C@@H](C)C(=O)N[C@@H](CCCCN)C(=O)N[C@@H](Cc2cnc[nH]2)C(=O)N[C@@H](C(C)C)C(=O)N2CCC[C@H]2C(=O)N1)C(C)C)C(=O)NCC(=O)N[C@H](C(=O)N1CCC[C@H]1C(=O)N[C@H](C(=O)N[C@@H](CO)C(=O)N[C@@H](Cc1ccccc1)C(=O)N[C@@H](CCC(=O)O)C(=O)O)[C@@H](C)CC)[C@@H](C)O (H-CGAKHVPCYFVGIGTPISFE-OH; disulfide 1-8) | 75% | inactive | inactive | inactive | inactive | inactive | inactive | inactive | inactive | inactive |  | inactive | inactive | inactive | inactive | inactive | inactive | inactive | 
